Assay outcomes from PubChem BioAssay.
Rows were chosen to be rich in hits. Some 2.9% of all compounds tested hit in one or more screens of this group.
TRPC4 inh: inhibitors of mouse TRPC4 channel. HEK293 TRPC4beta/mu-opioid, DAMGO-evoked Fluo4 calcium flux; hits give low values. 300,000 compounds, 0.39% hits. B-score at 10 µM;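 active means B-score over 3 SD under the library average, no early fluorescence shift, positive overall ratio signal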
Target sequence (Q9QUQ5 whole entry, looked up): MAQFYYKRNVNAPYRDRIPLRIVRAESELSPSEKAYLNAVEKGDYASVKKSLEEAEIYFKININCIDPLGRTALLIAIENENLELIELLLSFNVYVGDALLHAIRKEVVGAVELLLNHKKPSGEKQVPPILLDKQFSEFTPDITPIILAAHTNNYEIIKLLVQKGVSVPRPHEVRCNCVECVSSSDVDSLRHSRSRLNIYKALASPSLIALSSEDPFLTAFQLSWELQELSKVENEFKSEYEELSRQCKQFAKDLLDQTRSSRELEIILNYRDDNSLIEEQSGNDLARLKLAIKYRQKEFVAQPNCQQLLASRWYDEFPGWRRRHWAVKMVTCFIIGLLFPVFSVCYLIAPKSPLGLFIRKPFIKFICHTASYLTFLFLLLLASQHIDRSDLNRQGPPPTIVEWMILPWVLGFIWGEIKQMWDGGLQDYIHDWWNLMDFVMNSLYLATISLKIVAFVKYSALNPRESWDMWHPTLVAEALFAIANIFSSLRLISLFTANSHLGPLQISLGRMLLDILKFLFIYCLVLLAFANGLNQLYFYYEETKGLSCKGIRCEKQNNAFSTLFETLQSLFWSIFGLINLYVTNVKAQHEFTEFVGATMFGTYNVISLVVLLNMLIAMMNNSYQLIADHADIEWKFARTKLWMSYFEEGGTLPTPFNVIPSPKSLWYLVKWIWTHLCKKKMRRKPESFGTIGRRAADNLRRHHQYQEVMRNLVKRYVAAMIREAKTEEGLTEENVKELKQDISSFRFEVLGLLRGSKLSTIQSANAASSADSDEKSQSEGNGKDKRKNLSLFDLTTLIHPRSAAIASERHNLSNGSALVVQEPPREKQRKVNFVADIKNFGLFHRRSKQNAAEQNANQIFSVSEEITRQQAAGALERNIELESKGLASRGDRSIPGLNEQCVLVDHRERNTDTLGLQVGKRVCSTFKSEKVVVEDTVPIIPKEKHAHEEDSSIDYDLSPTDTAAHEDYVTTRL
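Test system – stable TRPC4beta/mu-opioid receptor HEK293 cells · Probe or stimulus – DAMGO, a submaximal dose followed by a maximal one · Dosing – one concentration per compound · Signal – Fluo4 calcium fluorescence by kinetic imaging, 5 s 1 Hz baseline · Evaluation – per-well B score of integrated baseline-normalized Fluo4 ratio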
TRPC4 PAM: TRPC4 (mouse) allosteric potentiation | HEK293 TRPC4beta/mu-opioid, DAMGO EC20, Fluo-4 Ca2+ flux; hits give high values | B-score at 10 µM | 310,000 compounds, 0.42% hits | AID 2227;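 active means B-score of calcium response area above 5 SD of library B-scores, with initial fluorescence ratio within 5 SD of library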;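 further: B-score of integrated fluorescence ratio over time as area under calcium response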
Kir21 block: blocks the mouse Kir2.1 inward-rectifier potassium channel. HEK293-Kir2.1, FluxOR thallium flux fluorescence; hits give low values. B-score at 10 µM. 310,000 compounds, 0.85% hits. AID 1672;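 active means fluorescence ratio B-score at or below minus 3 SD of library scores, with starting-brightness B-score within 2 SD, cut at about -4.2 in these data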;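 further: channel flux triggered by added potassium and thallium sulfate stimulus; B-score of peak minus minimum fluorescence over baseline after thallium stimulus; more negative B-score means stronger Kir2.1 block with less thallium influx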
TRPC4 agonist: opens the mouse TRPC4 cation channel; HEK293 TRPC4beta/mu-opioid, Fluo4 calcium fluorescence; hits give high values; B-score at 10 µM; 310,000 compounds, 0.49% hits;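 active means B-score above 5 SD of library B-scores, and initial fluorescence ratio not above library mean plus 5 SD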;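 further: positive B-score marks a calcium rise read as TRPC4 activation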
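Assay system: HEK293 stable line with TRPC4beta plus mu-opioid receptor; schedule: 45 min room-temperature Fluo4 loading, 110 s read; technique: kinetic Fluo4 calcium fluorescence; evaluation: integrated baseline-normalised fluorescence ratio, converted to per-well B score; controls: buffer (low) and maximal DAMGO (high)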
TRPC6 act: activators of mouse TRPC6 channel. AID 2550. HEK293-TRPC6 membrane potential dye fluorescence; hits give high values. 310,000 compounds, 0.13% hits. B-score at 10 µM;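 active means B-score of the integrated fluorescence ratio above library mean plus 3 SD, and starting fluorescence ratio within library mean plus 5 SD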;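 further: higher score means more depolarization so channel activation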
TRPC6 inh: blocks the mouse TRPC6 cation channel. B-score at 10 µM. AID 2553. 310,000 compounds, 1.1% hits. HEK293-TRPC6, membrane potential dye, ACh-evoked depolarization; hits give low values;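 active means B-score under library mean minus 3 SD, initial fluorescence not abnormally high, positive integrated signal ratio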;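 further: B-score derived from integrated fluorescence ratio over the kinetic read; more negative B-score means stronger inhibition of depolarization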
TRPC4 spec 2: second selectivity test of TRPC6 inhibitors: effect on mouse TRPC4; shares compounds with TRPC6 inh; HEK293 TRPC4/MOR, membrane potential dye fluorescence; channel activated by saturating DAMGO dose; inhibition, % at 10 µM; 920 compounds, 42% hits;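 active means compounds whose fluorescence signal differed from control wells by over 3 SD, either direction, in both duplicate plates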
TRPC4 spec: mouse TRPC4 off-target activity of TRPC6 inhibitors | HEK293 TRPC4/mu-opioid, membrane potential fluorescence | shares compounds with TRPC6 inh | activity change, negative = inhibition, % at 10 µM | AID 2777 | 920 compounds, 61% hits;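 active means rise or fall in signal beyond 3 SD of buffer-only wells in both replicate plates, either sign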;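 further: integrated kinetic ratio of fluorescence range over baseline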
HEK293 MPD ctr 2-1: second counter-screen for TRPC6 inhibitors: parental HEK293 cells; shares compounds with TRPC6 inh; parental HEK293 membrane potential dye fluorescence; maximal acetylcholine challenge after compound addition; signal change vs control, % at 10 µM; 920 compounds, 31% hits; AID 2779;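 active means membrane potential signal moving either way by over 3 SD of the maximum-effect control, in both duplicate plates, meaning non-specific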
HEK293 MPD ctr-1: checks TRPC6 inhibitor effects in parental HEK293 cells. AID 2780. membrane potential signal change, % at 10 µM. shares compounds with TRPC6 inh. parental HEK293 membrane potential dye fluorescence. 920 compounds, 60% hits;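 active means membrane potential signal shifting up or down by more than 3 SD of buffer-only wells, on both duplicate plates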
HEK293 MPD ctr-2: checks TRPC6 modulator effects in parental HEK293 cells | membrane potential signal change, % at 10 µM | shares compounds with TRPC6 inh | membrane potential dye fluorescence | 2,400 compounds, 51% hits;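 active means membrane potential signal moves up or down beyond 5 SD from buffer-only wells, on both duplicate plates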
HEK293 MPD ctr 2-2: parental HEK293 nonspecific activity of TRPC6 modulators, second screen; membrane potential dye fluorescence; after compound, maximal acetylcholine stimulation; inhibition, % at 10 µM; 2,400 compounds, 14% hits; AID 488926; shares compounds with TRPC6 inh;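 active means membrane potential signal drops by more than 5 SD from the mean control signal, in both duplicate plates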;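 further: plate controls were acetylcholine ECmax control wells for no effect and buffer only wells for full effect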
TRPC4/MOR mod: selectivity of TRPC6 modulators against mouse TRPC4 | shares compounds with TRPC6 inh | HEK293 TRPC4/mu-opioid, membrane potential fluorescence | percent change from control (negative = decrease, positive = increase), % at 10 µM | 2,400 compounds, 69% hits | AID 488927;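 active means membrane potential signal moved up or down beyond 5 SD of buffer control wells, in both duplicate plates, actives on both sides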;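 further: plate controls were assay buffer wells for no effect and DAMGO maximal-effect wells for full effect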
TRPC4/MOR inh 2: second check of whether TRPC6 modulators also affect mouse TRPC4; shares compounds with TRPC6 inh; HEK293 TRPC4/mu-opioid, membrane potential dye fluorescence; stimulated with maximal-effect DAMGO; inhibition, % at 10 µM; 2,400 compounds, 55% hits;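 active means drop in membrane potential signal beyond 5 SD of the control wells in both duplicate plates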;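 further: TRPC4 counter screen for TRPC6 hits run under conditions tuned for TRPC6 not TRPC4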
TRPC6 inh conf: confirmation of mouse TRPC6 inhibitors. shares compounds with TRPC6 inh. AID 488960. HEK293-TRPC6, membrane potential dye, ACh-evoked depolarization. 3,300 compounds, 43% hits. inhibition, % at 10 µM;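 active means fluorescence ratio falls more than 5 SD below the full-stimulation control mean, in both duplicate runs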;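 further: integrated fluorescence ratio of peak minus minimum over baseline after agonist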
TRPC6 act confirm: confirmation of mouse TRPC6 activators; shares compounds with TRPC6 inh; HEK293-TRPC6 membrane potential dye fluorescence, FDSS; activation, % at 10 µM; 2,800 compounds, 11% hits; AID 488961;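 active means ratio signal rise beyond 5 SD above unstimulated control wells' mean, seen in both duplicate runs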;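 further: plate controls were buffer EC0 wells for no effect and acetylcholine ECmax response for full effect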
Starred values were filed as active, the others as inactive; i = inactive; . = not tested or not shown.

SMILES	TRPC4 inh	TRPC4 PAM	Kir21 block	TRPC4 agonist	TRPC6 act	TRPC6 inh	TRPC4 spec 2	TRPC4 spec	HEK293 MPD ctr 2-1	HEK293 MPD ctr-1	HEK293 MPD ctr-2	HEK293 MPD ctr 2-2	TRPC4/MOR mod	TRPC4/MOR inh 2	TRPC6 inh conf	TRPC6 act confirm
S=c1[nH]nc(-c2ccccc2Cl)n1/N=C/C=C/c1ccco1	i	i	-0.97	i	i	-6*	.	.	.	.	i	i	i	i	44%*	i
Cc1c(C)n(Cc2ccccc2)c2ncnc(NCCN(C)C)c12	i	i	-1.8	i	i	-7.1*	i	-17%*	i	-277%*	.	.	.	.	i	i
CCN(CC)c1ccc(Nc2nc(N3CCOCC3)c3ccccc3n2)cc1	i	i	-0.78	i	i	-5.2*	.	.	.	.	-143%*	i	-32%*	56%*	i	i
CCC(Sc1nc2cc(OC)c(OC)cc2c(=O)n1CCc1ccc(OC)c(OC)c1)C(=O)NCCOC (stereo not drawn)	i	i	0.14	i	i	i	.	.	.	.	.	.	.	.	.	.
CC(C)C[C@H](NC(=O)C1CC(=O)N(c2ccc3c(c2)OCO3)C1)C(=O)NC1CCCCC1 (stereo partly drawn)	i	i	1.1	i	i	i	.	.	.	.	.	.	.	.	.	.
NC(=O)CCN1CCN(Cc2nc(C(c3ccccc3)c3ccccc3)no2)CC1	i	i	1.3	i	i	-7.9*	i	i	i	i	.	.	.	.	i	i
O=C(c1cccc(C(F)(F)F)c1)C1CCCN(C(=O)CCCN2CCCC2=O)C1 (stereo not drawn)	i	i	-1.2	i	i	i	.	.	.	.	.	.	.	.	.	.
CCOC(=O)c1c(NC(=O)c2ccc(S(=O)(=O)N(C)CC3CCCO3)cc2)sc2c1CCN(C)C2 (stereo not drawn)	i	i	-2.2	i	i	-5.2*	.	.	.	.	167%*	i	-30%*	i	i	i
O=C(OCC(=O)N1CCN(c2ccccc2)CC1)c1ccc[n+]([O-])c1	i	i	0.08	i	i	i	.	.	.	.	.	.	.	.	.	.
CCNc1oc(/C=C/c2ccc(OCC)cc2)nc1C#N	i	i	-0.61	i	i	i	.	.	.	.	.	.	.	.	.	.
COc1ccc(OC)c(Nc2cc(C)nc3ccc(C)cc23)c1	-6*	i	-1.5	i	i	-7.5*	52%*	-15%*	i	-239%*	.	.	.	.	67%*	i
Cc1ccn2c(=O)c(C(=O)NCCCN3CCCC3=O)c(O)nc2c1	i	i	0.94	i	i	-5.5*	.	.	.	.	-316%*	i	-45%*	i	i	i
